Most compounds without a hit are left out; they make up all but 3.7% or so of the library.
hERG rescue = shields human hERG channel from block by proarrhythmic agents. CHO-hERG, FluxOR thallium flux, dofetilide IC70 present. activation (rescue from dofetilide block), less the hit threshold, % at 10 µM. actives 0.51% (n = 310,000). AID 1511;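 active = activation above the mean of controls blocked by dofetilide plus 5 SD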;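 note: thallium influx through hERG after potassium depolarization seen as dye fluorescence rise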
KCNQ1 act = potentiators or activators of human KCNQ1 potassium channel. P51787. CHO-K1 KCNQ1, thallium flux FluxOR fluorescence; active compounds read high. B-score at 10 µM. actives 0.35% (n = 310,000). AID 2648;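 active = fluorescence ratio B-score, a plate-corrected score, at least three library SD, with initial intensity B-score within 5 SD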
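Material: CHO-K1 cells stably expressing KCNQ1. Medium: assay buffer for compound exposure, DMSO matched across wells. Reagent: K+/Tl+ depolarizing stimulus. Compound dosing: single-concentration screen. Times: 37 °C overnight plating, 90-min dark dye load, 20-min compound pretreatment. Technique: FluxOR Tl+ flux fluorescence.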
KCNK9 block = blocks the human KCNK9 two-pore domain potassium channel; Q9NPC2; HEK293 KCNK9, FluxOR thallium flux fluorescence; active compounds read low; B-score at 10 µM; actives 1.2% (n = 310,000); AID 488922;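 active = ratio B-score over 3 SD below the library mean, with starting fluorescence within 5 SD of its mean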;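 note: negative B-score means less thallium flux so channel inhibition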
Target sequence (Q9NPC2 whole entry, looked up, the tested form may be a part): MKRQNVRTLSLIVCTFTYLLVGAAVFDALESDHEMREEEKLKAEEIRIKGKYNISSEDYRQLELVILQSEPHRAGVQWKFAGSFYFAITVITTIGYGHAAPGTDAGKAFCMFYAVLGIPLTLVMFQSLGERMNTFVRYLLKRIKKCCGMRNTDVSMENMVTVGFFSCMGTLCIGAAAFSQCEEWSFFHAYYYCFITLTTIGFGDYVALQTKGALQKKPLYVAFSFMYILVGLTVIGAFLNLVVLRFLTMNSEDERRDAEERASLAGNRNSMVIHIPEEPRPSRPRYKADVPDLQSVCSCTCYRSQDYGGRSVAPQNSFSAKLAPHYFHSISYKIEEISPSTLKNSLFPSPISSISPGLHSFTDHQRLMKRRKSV
Kir21 inh = inhibitors of mouse Kir2.1 inward-rectifier potassium channel | P35561 | HEK293-Kir2.1, FluxOR thallium flux fluorescence; active compounds read low | B-score at 10 µM | actives 0.85% (n = 310,000);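 active = fluorescence ratio B-score at or below minus 3 SD of library scores, with starting-brightness B-score within 2 SD, cut at about -4.2 in these data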;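 note: channel flux triggered by added potassium and thallium sulfate stimulus; B-score of peak minus minimum fluorescence over baseline after thallium stimulus; more negative B-score means stronger Kir2.1 block with less thallium influx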
KCNQ1 block = human KCNQ1 channel inhibition | AID 2642 | P51787 | CHO-K1 KCNQ1, FluxOR thallium flux fluorescence; active compounds read high | B-score at 10 µM | actives 1.3% (n = 310,000);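 active = compounds whose thallium flux B-score, printed positive for inhibition, exceeds three library SD while starting fluorescence stays within three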;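 note: channel opened by potassium depolarization with thallium stimulus after 20 min compound exposure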
KCNK3 block = human KCNK3 channel inhibition, primary screen | B-score at 10 µM | O14649 | actives 0.84% (n = 340,000) | CHO-KCNK3 thallium flux, FluxOR fluorescence; active compounds read low | AID 602410;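 active = B-score under library mean minus 4 SD, starting fluorescence ratio at most library mean plus 5 SD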;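 note: more negative B-score means stronger inhibition of thallium flux through KCNK3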
The depositor's hits bear a star; i = inactive; / = no result given.

SMILES	hERG rescue	KCNQ1 act	KCNK9 block	Kir21 inh	KCNQ1 block	KCNK3 block
CCOC(=O)N1CCN(C(=O)CCN2C(=O)/C(=C\c3ccccc3OC)SC2=S)CC1	-10	i	i	-0.06	i	i
CCCN1C(=O)/C(=C/C=C2\N(CC)c3ccccc3C2(C)C)SC1=S	-12	i	i	-4.8	8*	i
Cc1c(O)cc2c(c1O)C(=O)CC(c1ccc(O)cc1)O2 (configuration not stated)	-7	i	i	-0.71	i	i
Cc1nnc(OCc2nc3ccccc3n2C)c2ccccc12	-11	i	i	-4.7*	i	i
C/C(=C\C(=O)C(F)(F)F)Nc1ccc(C(F)(F)F)cc1	-6	i	i	0.56	i	i
Cc1cc(/C=N/n2c(COc3ccccc3C)nc3ccccc3c2=O)c(O)c([N+](=O)[O-])c1	-17	i	i	1.7	14*	i
O=C(Nc1cccnc1)c1ccc(COc2ccccc2Br)o1	22*	i	i	1.1	i	i
CCN1CCCC1CNC(=O)c1ccc2c(c1)NC(=O)/C(=C\c1ccc(C)cc1)S2 (configuration not stated)	-22	i	i	-2.8	11*	i
CCn1c(=O)c([N+](=O)[O-])c(Cl)c2ccccc21	-29	i	i	-0.05	7*	i
CCCCN(C(=O)C(C)Oc1cccc(Cl)c1)c1c(N)n(CCC)c(=O)[nH]c1=O (configuration not stated)	-8	i	i	1.6	i	i
CN(CC(=O)NCCc1ccc(S(N)(=O)=O)cc1)S(=O)(=O)/C=C/c1ccccc1	-3	i	i	-0.23	i	i
COc1ccccc1CNC(=O)COC(=O)Cc1cccs1	-11	i	i	2	i	i
Cc1cc(=O)[nH]c(SCC(=O)NC2CCCCC2)n1	1	i	i	-1.4	i	i
Cc1cc(NC(=O)CCC(=O)N(CC(=O)NCC2CCCO2)c2cccc(F)c2)no1 (configuration not stated)	-4	i	i	-1	i	i
COc1ccc(C(=O)/C=C/C(=O)N(CC(=O)NC2CCCCC2)CC2CCCO2)c(O)c1 (configuration not stated)	-37	i	i	-5.3*	i	i
Cc1cnc(NC(=O)c2c(Cl)cnn2C)s1	-5	i	i	1.3	i	i
CC(C)(C)NC(=O)CN(Cc1cccs1)C(=O)C1COc2ccccc2O1 (configuration not stated)	-23	i	i	-1	6*	i
COc1cc(/C=C2\C(=N)N3N=C(C)SC3=NC2=O)cc(OC)c1OCCOc1ccccc1C	-1	i	i	2	i	i
CCOC(=O)c1c(C)[nH]c(N=Nc2ccc(C)cc2C)c1C	-2	i	i	0.79	i	i
C=CCOc1c(Br)cc(/C=N/n2c(CC)n[nH]c2=S)cc1Br	-11	i	i	-1.5	i	i
O=[N+]([O-])c1ccc(CN2CCOCCOCCN(Cc3ccc([N+](=O)[O-])cc3)CCOCC2)cc1	-25	i	-7.2*	-0.83	i	i
NC(=O)c1cc(S(=O)(=O)N2CCCC2)ccc1OCCOc1ccccc1	/	/	/	/	/	i
COc1cccc(C2CNC3(CCCC(C)C3)c3[nH]c4ccccc4c32)c1OC (configuration not stated)	-5	i	i	-4.5*	i	i
COc1ccc(CNC(=O)CN(c2ccc(C)cc2)S(=O)(=O)c2c(C)noc2C)cc1	-4	i	i	-0.41	i	i
Cc1ccc(C)c(NC(=O)CN2C(=O)NC(CCc3ccccc3)C2=O)c1 (configuration not stated)	/	/	/	/	/	i
SMILES	hERG rescue	KCNQ1 act	KCNK9 block	Kir21 inh	KCNQ1 block	KCNK3 block
Cc1ccc(C(=O)OCC(=O)N(C)c2ccccc2)cc1C	-4	11*	i	0.2	i	i
Fc1cccc(/C=N/Nc2ccc3ccccc3n2)c1	10*	58*	i	-0.85	i	i
O=S(=O)(NCc1csc(-c2cccs2)n1)c1cccc(C(F)(F)F)c1	-6	i	i	-11*	i	i
COc1ccc(/C=C/c2cc(=O)c3cc(Cl)ccc3o2)cc1	4.6*	i	i	0.04	i	i
CCCNC(=O)N1CCCC(C(=O)c2cccc(Cl)c2)C1 (configuration not stated)	-15	i	i	0.61	i	i
O=C(/C=C/c1cccc([N+](=O)[O-])c1)NCCSCc1cccc(Cl)c1	-11	i	-7.7*	2.2	i	i
Cc1cccc(C(=O)N=c2c(C#N)cc3c(=O)n4cccc(C)c4nc3n2Cc2ccco2)c1	-17	i	i	-1.1	7*	i
N#Cc1ccccc1S(=O)(=O)N1CCN(C(=O)C2CCCC2)CC1	-2	i	i	-0.2	i	i
Cc1ccc2c(c1)N(CC(=O)N1CCCCCC1)C(=O)C(C)O2 (configuration not stated)	-6	i	i	-0.82	i	i
O=c1cc(-c2ccc(Cl)cc2)nc(N2CCN(c3ccccc3)CC2)[nH]1	-6	i	-7.2*	-1	i	i
Clc1ccc(/C=N/c2c(-c3ccco3)nc3ccccn23)cc1	-7	i	i	0.18	i	i
COc1cccc(/C=C2\SC(=O)N(CC(=O)NCCCn3ccnc3)C2=O)c1	-7	i	i	-2	i	i
COc1ccc(-c2nc(SC)n(S(=O)(=O)c3ccccc3)n2)cc1	-4	i	i	-1.4	i	i
CC1=NN(c2nc(-c3ccc(C)cc3)cs2)C(=O)C1N=Nc1cccc(O)c1 (configuration not stated)	-20	i	i	-0.71	i	i
COc1cc(/C=C2/C(=O)N(c3cccc(Br)c3)N=C2C)cc(OC)c1O	-8	i	i	1.3	8*	i
CCOC(=O)c1ccccc1NC(=O)N1CCn2c(C)ccc2C1CC (configuration not stated)	-14	i	i	-0.14	i	i
CC(=O)Nc1ccc(OCC(=O)N2CCc3ccccc3C2)cc1	2	i	i	0.72	i	i
O=C(c1cccnc1)C1CCCN(Cc2nc(Cc3ccccc3F)no2)C1 (configuration not stated)	-7	i	i	-0.63	i	i
COC(=O)Nc1nn(-c2ccc(OC)cc2)c(=O)c(C#N)c1C	5.5*	i	i	-0.02	i	i
O=S(=O)(C/C(=C/CO)S(=O)(=O)c1ccccc1)c1ccccc1	-13	i	i	-2.3	6*	i
COc1ccc(Cc2nnc(NC(=O)C3CCN(C(=O)c4ccco4)CC3)s2)cc1	-4	i	i	1.5	i	i
CCOCCCNc1nc2c(C)cccn2c(=O)c1/C=C1\SC(=S)N(C(C)CC)C1=O (configuration not stated)	-16	i	i	-0.18	7*	i
CCc1nnc(NC(=O)c2ccc(F)c(S(=O)(=O)N3CCCCC3)c2)s1	-6	i	i	0.54	i	i

Bioassay records as filed in PubChem.
